Usually IC50 stands for the concentration at which inhibition is half-maximal.

Active and inactive are the calls of the source. No rule for the calls is given here.

For test [1], the species on record is Sus scrofa. Nature of the test: Inhibition of porcine heart MDH using malic acid as substrate preincubated for 10 mins followed by substrate addition and measured after 5 mins by resazurin based fluorescence based assay. The following applies: time 15.0 min. A general note: Alamar Blue is a resazurin reagent that responds to reducing activity.
In test [2] the test system is MIA PaCa-2. Briefly: Cytotoxicity against human MIA PaCa-2 cells assessed as reduction in cell viability after 48 hrs by CellTiter-Glo assay. The following applies: MIA PaCa-2, 48 h. The class given is functional, cell-based. (In general: In ATP-based viability assays light output follows the ATP content of the culture.)
Test [3] deals with T1, L-lactate dehydrogenase A chain (Homo sapiens, UniProt P00338). Briefly: Inhibition of LDHA in human A673 cells assessed as decrease in lactate production incubated for 2 hrs by lactate oxidase-coupled fluorescence based assay. The class given is cell-based.
The target in test [4] is T1, L-lactate dehydrogenase A chain. Nature of the test: Inhibition of GS[HiBiT]GS-tagged LDHA (unknown origin) expressed in HEK-293T cells measured after 1 hr by […]. The class given is cell-based. The gist of the method: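 HEK293T cells were transiently transfected for 24 h with CMV-driven LDHA carrying a C-terminal GS[HiBiT]GS tag, then reseeded at 2500 cells/well in DPBS with Ca/Mg and 1 g/L glucose. […] Cells were lysed with NP40, and 11S (100 nM final) plus furimazine was added.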
For orientation: With HiBiT, luminescence reflects the tagged protein that the partner subunit can reach.

In test [5] the test system is A673. Nature of the test: Cytotoxicity against human A673 cells assessed as reduction in cell viability after 48 hrs by CellTiter-Glo assay. The class given is functional, cell-based. The following applies: A673, 48 h.
Test [6] addresses T1, L-lactate dehydrogenase A chain. Briefly: Inhibition of recombinant human LDHA using sodium pyruvate as substrate preincubated for 5 mins followed by diaphorase/resazurin addition and measured after 20 mins by fluorescence based assay.
Test [7] deals with L-lactate dehydrogenase B chain (Homo sapiens) (UniProt P07195). Nature of the test: Inhibition of recombinant human LDHB using sodium pyruvate as substrate preincubated for 5 mins followed by diaphorase/resazurin addition and measured after 20 mins by fluorescence based assay.
In test [8] the target is T1, L-lactate dehydrogenase A chain. Briefly: Inhibition of LDHA in human MIA PaCa-2 cells assessed as decrease in lactate production incubated for 2 hrs by lactate oxidase-coupled fluorescence based assay. The class given is cell-based.

Sequence of L-lactate dehydrogenase B chain (Homo sapiens) (P07195 2-334 limits assumed): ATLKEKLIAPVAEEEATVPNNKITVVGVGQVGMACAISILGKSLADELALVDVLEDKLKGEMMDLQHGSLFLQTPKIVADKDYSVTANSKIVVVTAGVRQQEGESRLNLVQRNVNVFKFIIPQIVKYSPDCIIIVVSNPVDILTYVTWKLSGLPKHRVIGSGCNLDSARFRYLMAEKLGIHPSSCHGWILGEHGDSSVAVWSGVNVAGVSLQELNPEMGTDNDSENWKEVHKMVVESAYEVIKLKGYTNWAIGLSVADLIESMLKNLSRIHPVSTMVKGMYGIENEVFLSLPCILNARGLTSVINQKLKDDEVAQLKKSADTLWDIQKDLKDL

On to `Cc1cc(C)c(C#Cc2cccc(-c3nn(-c4nc(C(=O)O)cs4)c(CC4CC4)c3Cc3ccc(S(N)(=O)=O)c(F)c3)c2)s1`, for which, in test [1], the inhibition entry was “inactive”. Also, the IC50 was 533 nM in test [2]; 345 nM in test [3]; 201 nM in test [4]; 528 nM in test [5]; 137 nM in test [6]; 218 nM in test [8]. For the same molecule, the inhibition entry in test [7] is “Active”.
Regarding `CCCCC#Cc1cc(-c2nn(-c3nc(C(=O)O)cs3)c(CC3CC3)c2Cc2ccc(S(N)(=O)=O)c(F)c2)ccc1F`, the inhibition entry in test [1] is “inactive”. The IC50 in test [2] came out at 845 nM; in test [3], 405 nM; in test [4] it was 106 nM; in test [5], 773 nM; in test [6], 50 nM; in test [8], 298 nM. Besides, the inhibition entry in test [7] is “Active”.
As to `CC(C)(C)C#Cc1cc(-c2nn(-c3nc(C(=O)O)cs3)c(CC3CC3)c2Cc2ccc(S(N)(=O)=O)c(F)c2)ccc1F`, the inhibition entry in test [1] was “inactive”. Besides, the IC50 in test [2] was 845 nM; in test [3], 141 nM; in test [4], 75 nM; in test [5] it was 935 nM; in test [6] it was 16 nM; in test [8] it was 137 nM. Also, the inhibition result in test [7] is “Active”.
Turning to `Cc1cnc(C#Cc2cccc(-c3nn(-c4nc(C(=O)O)cs4)c(CCC4CC4)c3Cc3ccc(S(N)(=O)=O)c(F)c3)c2)s1`, the inhibition result in test [1] was “inactive”. For the same molecule, the IC50 was found to be 173 nM in test [2]; 364 nM in test [3]; 84 nM in test [4]; 180 nM in test [5]; 33 nM in test [6]; 417 nM in test [8]. For the same molecule, the inhibition entry in test [7] is “Active”.
Regarding `Cc1cnc(C#Cc2cccc(-c3nn(-c4nc(C(=O)O)cs4)c(CC4CC4)c3Cc3ccc(S(N)(=O)=O)c(F)c3)c2)s1`, the inhibition result in test [1] was “inactive”. Further, the IC50 in test [2] amounted to 360 nM; in test [3], 527 nM; in test [4] it was 90 nM; in test [5], 309 nM; in test [6] it was 17 nM; in test [8] it was 487 nM. Moreover, the inhibition result in test [7] is “Active”.
Take `NS(=O)(=O)c1ccc(Cc2c(-c3ccc(F)c(C#CC4CCC4)c3)nn(-c3nc(C(=O)O)cs3)c2CC2CC2)cc1F`: in test [1], the inhibition entry is “inactive”. Also, the IC50 in test [2] came to 573 nM; in test [3] it was 378 nM; in test [4], 133 nM; in test [5], 593 nM; in test [6], 23 nM; in test [8], 428 nM. The inhibition entry in test [7] is “Active”.
In the case of `Cc1nc(C#Cc2cccc(-c3nn(-c4nc(C(=O)O)cs4)c(CC4CC4)c3Cc3ccc(S(N)(=O)=O)c(F)c3)c2)cs1`, the inhibition result in test [1] is “inactive”. In addition, the IC50 in test [2] turned out to be 471 nM; in test [3] (a673) it was 1170 nM; in test [4] it was 101 nM; in test [5] it was 347 nM; in test [6], 13 nM; in test [8] (mia paca-2), 1180 nM. Also, in test [7], the inhibition result is “Active”.
Regarding `CCC#Cc1cc(-c2nn(-c3nc(C(=O)O)cs3)c(CC3CC3)c2Cc2ccc(S(N)(=O)=O)c(F)c2)ccc1F`, the inhibition result in test [1] is “inactive”. The IC50 came to 662 nM in test [2]; 487 nM in test [3]; 112 nM in test [4]; 716 nM in test [5]; 14 nM in test [6]; 470 nM in test [8]. In addition, in test [7], the inhibition entry is “Active”.
Turning to `NS(=O)(=O)c1ccc(Cc2c(-c3cccc(-c4ccccc4)c3)nn(-c3nc(C(=O)O)cs3)c2C2(C(F)(F)F)CC2)cc1`, in test [1], the inhibition result is “inactive”. Further, the IC50 in test [2] was more than 30000 nM; in test [3], 20200 nM; in test [4], 303 nM; in test [5], more than 30000 nM; in test [6], 4100 nM; in test [8], 12800 nM. Besides, in test [7], the inhibition entry is “Active”.
For `NS(=O)(=O)c1ccc(Cc2c(-c3cccc(C#Cc4ccc(C(F)(F)F)s4)c3)nn(-c3nc(C(=O)O)cs3)c2CC2CC2)cc1F`, the inhibition entry in test [1] was “inactive”. Moreover, the IC50 in test [2] was determined as 803 nM; in test [3], 485 nM; in test [4], 113 nM; in test [5], 833 nM; in test [6], 434 nM; in test [8] it was 337 nM. Also, the inhibition result in test [7] is “Active”.
For the molecule `Cc1ncc(C#Cc2cccc(-c3nn(-c4nc(C(=O)O)cs4)c(CC4CC4)c3Cc3ccc(S(N)(=O)=O)c(F)c3)c2)s1`, the inhibition entry in test [1] is “inactive”. The IC50 in test [2] was 641 nM; in test [3], 713 nM; in test [4] it was 38 nM; in test [5] it was 532 nM; in test [6], 43 nM; in test [8], 720 nM. Moreover, the inhibition result in test [7] was “Active”.
Take `Cc1cc(C#Cc2cccc(-c3nn(-c4nc(C(=O)O)cs4)c(CC4CC4)c3Cc3ccc(S(N)(=O)=O)c(F)c3)c2)c(C)s1`: the inhibition result in test [1] is “inactive”. For the same molecule, the IC50 in test [2] was 810 nM; in test [3], 161 nM; in test [4] it was 299 nM; in test [5], 716 nM; in test [6] it was 235 nM; in test [8], 218 nM. Further, the inhibition result in test [7] was “Active”.
With `Cc1ccc(C#Cc2cccc(-c3nn(-c4nc(C(=O)O)cs4)c(CCC4CC4)c3Cc3ccc(S(N)(=O)=O)c(F)c3)c2)o1`, the inhibition entry in test [1] is “inactive”. Besides, the IC50 was determined as 137 nM in test [2]; 547 nM in test [3]; 95 nM in test [4]; 137 nM in test [5]; 52 nM in test [6]; 417 nM in test [8]. In addition, in test [7], the inhibition result is “Active”.
Consider `NS(=O)(=O)c1ccc(Cc2c(-c3cccc(-c4ccccc4)c3)nn(-c3nc(C(=O)O)cs3)c2CCC2CC2)cc1`, for which, in test [1], the inhibition entry is “inactive”. In addition, the 50% inhibitory concentration (IC50) in test [2] amounted to 6200 nM; in test [3] it was 509 nM; in test [4], 727 nM; in test [5] it was 1960 nM; in test [6], 36 nM; in test [8], 804 nM. Further, the inhibition result in test [7] is “Active”.
In the case of `Cc1ncc(C#Cc2cccc(-c3nn(-c4nc(C(=O)O)cs4)c(CCC4CC4)c3Cc3ccc(S(N)(=O)=O)c(F)c3)c2)s1`, in test [1], the inhibition entry was “inactive”. The IC50 in test [2] amounted to 218 nM; in test [3], 434 nM; in test [4], 17800 nM; in test [5] it was 218 nM; in test [6] it was 24 nM; in test [8], 334 nM. Further, the inhibition entry in test [7] is “Active”.
With `CC(F)C#Cc1cc(-c2nn(-c3nc(C(=O)O)cs3)c(CC3CC3)c2Cc2ccc(S(N)(=O)=O)c(F)c2)ccc1F` (stereo not drawn), the inhibition result in test [1] was “inactive”. In addition, the IC50 in test [2] amounted to 1020 nM; in test [3], 800 nM; in test [4], 127 nM; in test [5] it was 1130 nM; in test [6] it was 14 nM; in test [8] it was 822 nM. For the same molecule, the inhibition result in test [7] was “Active”.
Take `Cc1cc(C#Cc2cccc(-c3nn(-c4nc(C(=O)O)cs4)c(CCC4CC4)c3Cc3ccc(S(N)(=O)=O)c(F)c3)c2)c(C)s1`: in test [1], the inhibition entry was “inactive”. Moreover, the IC50 in test [2] was 402 nM; in test [3], 162 nM; in test [4] it was 299 nM; in test [5], 402 nM; in test [6], 487 nM; in test [8], 188 nM. In addition, the inhibition entry in test [7] was “Active”.
For `NS(=O)(=O)c1ccc(Cc2c(-c3ccc(F)c(/C=C/C4CC4)c3)nn(-c3nc(C(=O)O)cs3)c2CC2CC2)cc1F`, the inhibition entry in test [1] is “inactive”. Moreover, the IC50 in test [2] was 837 nM; in test [3] it was 320 nM; in test [4], 134 nM; in test [5] it was 833 nM; in test [6] it was 15 nM; in test [8], 231 nM. The inhibition entry in test [7] was “Active”.
`NS(=O)(=O)c1ccc(Cc2c(-c3ccc(F)c(C#CC4CC4)c3)nn(-c3nc(C(=O)O)cs3)c2CC2CC2)cc1F`: in test [1], the inhibition entry is “inactive”. Besides, the IC50 turned out to be 323 nM in test [2]; 695 nM in test [3]; 100 nM in test [4]; 132 nM in test [5]; 9 nM in test [6]; 554 nM in test [8]. Further, the inhibition result in test [7] is “Active”.
For the molecule `Cn1cc(C#Cc2cc(-c3nn(-c4nc(C(=O)O)cs4)c(CC4CC4)c3Cc3ccc(S(N)(=O)=O)c(F)c3)ccc2F)cn1`, the inhibition result in test [1] was “inactive”. In addition, the IC50 in test [2] came to 619 nM; in test [3], 1600 nM; in test [4] it was 189 nM; in test [5] it was 593 nM; in test [6] it was 9 nM; in test [8], 1140 nM. Besides, the inhibition result in test [7] is “Active”.
For `Cc1cc(C#Cc2cccc(-c3nn(-c4nc(C(=O)O)cs4)c(CC4CC4)c3Cc3ccc(S(N)(=O)=O)c(F)c3)c2)cs1`, in test [1], the inhibition entry is “inactive”. Also, the IC50 was 332 nM in test [2]; 494 nM in test [3]; 95 nM in test [4]; 359 nM in test [5]; 87 nM in test [6]; 657 nM in test [8]. For the same molecule, in test [7], the inhibition result is “Active”.

Source of the values: ChEMBL document CHEMBL4665801, “Pyrazole-Based Lactate Dehydrogenase Inhibitors with Optimized Cell Activity and Pharmacokinetic Properties” (J Med Chem, 2020).
